Assay results taken from ChEMBL document CHEMBL1149786, “Synthesis and antihypertensive effects of new methylthiomorpholinphenol derivatives” (2008).
Calls of active or inactive are those of the source. No cut-off for these calls is given here.

Experiments:
[1] = test system: Rattus norvegicus; experiment: Hypotensive effect in anesthetized Wistar rat arterial pressure model assessed as decrease in heart rate at 0.01 mg/kg administered through femoral vein; format: functional, organism-based; parameters: dose 0.01 mg/kg
How it was run: (§1)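 Male Wistar rats (280–320 g) under sodium pentobarbital (45 mg/kg, ip), tracheotomised. Right carotid cannulated (PE50) to a pressure transducer recording systolic, diastolic and mean arterial pressure and heart rate. Cumulative iv doses via femoral vein every 5 min: test series 0.0001–10 mg/kg, reference drugs 0.0001–1.0 mg/kg, n = 5. Change measured from pre-dose basal; ED50 taken from a fitted dose–effect model.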

[2] = test system: Rattus norvegicus; experiment: Hypotensive effect in anesthetized Wistar rat arterial pressure model assessed as decrease in heart rate at 0.1 mg/kg administered through femoral vein; format: functional, organism-based; parameters: dose 0.1 mg/kg; how it was run: as §1
[3] = test system: Rattus norvegicus; experiment: Hypotensive effect in anesthetized Wistar rat arterial pressure model assessed as decrease in heart rate at 1.0 mg/kg administered through femoral vein; format: functional, organism-based; parameters: dose 1 mg/kg; how it was run: as §1
[4] = test system: Rattus norvegicus; experiment: Hypotensive effect in anesthetized Wistar rat arterial pressure model assessed as decrease in heart rate at 10.0 mg/kg administered through femoral vein; format: functional, organism-based; parameters: dose 10 mg/kg; how it was run: as §1
[5] = test system: Rattus norvegicus; experiment: Hypotensive effect in anesthetized Wistar rat arterial pressure model assessed as decrease in heart rate at 3.1 mg/kg administered through femoral vein; format: functional, organism-based; parameters: dose 3.1 mg/kg; how it was run: as §1
[6] = test system: Rattus norvegicus; experiment: Antihypertensive effect in anesthetized Wistar rat; format: functional; how it was run: as §1
[7] = test system: Rattus norvegicus; experiment: Antihypertensive effect in spontaneous hypertensive Wistar rat model assessed as maximum decrease in systolic arterial pressure at 1.0 mg/kg, po after 60 mins; format: functional, Artery
How it was run: (§2)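 Conscious spontaneously hypertensive rats given a single oral dose of 1.0 mg/kg. Systolic and diastolic pressure and heart rate followed over 2.0 h. The largest fall from baseline and the time at which it occurred were recorded for each variable.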

[8] = test system: Rattus norvegicus; experiment: Antihypertensive effect in spontaneous hypertensive Wistar rat model assessed as maximum decrease in diastolic arterial pressure at 1.0 mg/kg, po after 60 mins; format: functional, Artery; how it was run: as §2
[9] = test system: Rattus norvegicus; experiment: Antihypertensive effect in spontaneous hypertensive Wistar rat model assessed as maximum decrease in heart rate per min at 1.0 mg/kg, po after 120 mins; format: functional; how it was run: as §2
[10] = test system: Rattus norvegicus; experiment: Hypotensive effect in anesthetized Wistar rat arterial pressure model at 1.0 mg/kg administered through femoral vein; format: functional, organism-based; parameters: dose 1 mg/kg; settings: Artery; how it was run: as §1
[11] = test system: Rattus norvegicus; experiment: Hypotensive effect in anesthetized Wistar rat arterial pressure model at 3.1 mg/kg administered through femoral vein; format: functional, organism-based; parameters: dose 3.1 mg/kg; settings: Artery; how it was run: as §1
[12] = test system: Rattus norvegicus; experiment: Hypotensive effect in anesthetized Wistar rat arterial pressure model at 10.0 mg/kg administered through femoral vein; format: functional, organism-based; parameters: dose 10 mg/kg; settings: Artery; how it was run: as §1
[13] = test system: Rattus norvegicus; experiment: Hypotensive effect in anesthetized Wistar rat arterial pressure model at 0.001 mg/kg administered through femoral vein; format: functional, organism-based; parameters: dose 0.001 mg/kg; settings: Artery; how it was run: as §1
[14] = test system: Rattus norvegicus; experiment: Hypotensive effect in anesthetized Wistar rat arterial pressure model at 0.1 mg/kg administered through femoral vein; format: functional, organism-based; parameters: dose 0.1 mg/kg; settings: Artery; how it was run: as §1
[15] = test system: Rattus norvegicus; experiment: Antihypertensive effect in spontaneous hypertensive Wistar rat model assessed as maximum decrease in systolic arterial pressure at 1.0 mg/kg, po after 100 mins; format: functional, Artery; how it was run: as §2
[16] = test system: Rattus norvegicus; experiment: Antihypertensive effect in spontaneous hypertensive Wistar rat model assessed as maximum decrease in heart rate per min at 1.0 mg/kg, po after 100 mins; format: functional; how it was run: as §2
[17] = test system: Rattus norvegicus; experiment: Hypotensive effect in anesthetized Wistar rat arterial pressure model at 0.0001 mg/kg administered through femoral vein; format: functional, organism-based; parameters: dose 0.0001 mg/kg; settings: Artery; how it was run: as §1
[18] = test system: Rattus norvegicus; experiment: Antihypertensive effect in anesthetized Wistar rat assessed as reduction of mean arterial pressure at 1 mg/kg administered through femoral vein; format: functional, organism-based; parameters: dose 1 mg/kg; settings: Artery
How it was run: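 Male Wistar rats (280–320 g) anesthetized with sodium pentobarbital (45 mg/kg ip), tracheotomized; right carotid artery cannulated to a pressure transducer recording systolic, diastolic and mean arterial pressure and heart rate. Compounds given IV via femoral vein as cumulative dose–effect curve (0.0001–10 mg/kg), doses every five minutes; n = 5.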

[19] = test system: Rattus norvegicus; experiment: Antihypertensive effect in spontaneous hypertensive Wistar rat model assessed as maximum decrease in systolic arterial pressure at 1.0 mg/kg, po after 90 mins; format: functional, Artery; how it was run: as §2
[20] = test system: Rattus norvegicus; experiment: Antihypertensive effect in spontaneous hypertensive Wistar rat model assessed as maximum decrease in diastolic arterial pressure at 1.0 mg/kg, po after 90 mins; format: functional, Artery; how it was run: as §2
[21] = test system: Rattus norvegicus; experiment: Hypotensive effect in anesthetized Wistar rat arterial pressure model at 0.01 mg/kg administered through femoral vein; format: functional, organism-based; parameters: dose 0.01 mg/kg; settings: Artery; how it was run: as §1
[22] = test system: Rattus norvegicus; experiment: Antihypertensive effect in anesthetized Wistar rat assessed as change mean arterial pressure at 10.0 mg/kg administered through femoral vein; format: functional, Artery; how it was run: as §1
[23] = test system: Rattus norvegicus; experiment: Antihypertensive effect in anesthetized Wistar rat assessed as change systolic arterial pressure at 10.0 mg/kg administered through femoral vein; format: functional, Artery; how it was run: as §1
[24] = test system: Rattus norvegicus; experiment: Antihypertensive effect in anesthetized Wistar rat assessed as change diastolic arterial pressure at 10.0 mg/kg administered through femoral vein; format: functional, Artery; how it was run: as §1
[25] = test system: Rattus norvegicus; experiment: Antihypertensive effect in spontaneous hypertensive Wistar rat model assessed as maximum decrease in systolic arterial pressure at 1.0 mg/kg, po after 80 mins; format: functional, Artery; how it was run: as §2
[26] = test system: Rattus norvegicus; experiment: Antihypertensive effect in spontaneous hypertensive Wistar rat model assessed as maximum decrease in diastolic arterial pressure at 1.0 mg/kg, po after 80 mins; format: functional, Artery; how it was run: as §2
[27] = test system: Rattus norvegicus; experiment: Antihypertensive effect in spontaneous hypertensive Wistar rat model assessed as maximum decrease in heart rate per min at 1.0 mg/kg, po after 80 mins; format: functional; how it was run: as §2
[28] = test system: Rattus norvegicus; experiment: Hypotensive effect in anesthetized Wistar rat arterial pressure model assessed as decrease in heart rate at 0.0001 mg/kg administered through femoral vein; format: functional, organism-based; parameters: dose 0.0001 mg/kg; how it was run: as §1
[29] = test system: Rattus norvegicus; experiment: Hypotensive effect in anesthetized Wistar rat arterial pressure model assessed as decrease in heart rate at 0.001 mg/kg administered through femoral vein; format: functional, organism-based; parameters: dose 0.001 mg/kg; how it was run: as §1
[30] = test system: Rattus norvegicus; experiment: Antihypertensive effect in spontaneous hypertensive Wistar rat model assessed as maximum decrease in diastolic arterial pressure at 1.0 mg/kg, po after 100 mins; format: functional, Artery; how it was run: as §2
[31] = test system: Rattus norvegicus; experiment: Antihypertensive effect in spontaneous hypertensive Wistar rat model assessed as maximum decrease in heart rate per min at 1.0 mg/kg, po after 110 mins; format: functional; how it was run: as §2
[32] = test system: Rattus norvegicus; experiment: Antihypertensive effect in anesthetized Wistar rat assessed as reduction of systolic arterial pressure at 1 mg/kg administered through femoral vein; format: functional, organism-based; parameters: dose 1 mg/kg; settings: Artery; how it was run: as §1
[33] = test system: Rattus norvegicus; experiment: Antihypertensive effect in anesthetized Wistar rat assessed as reduction of diastolic arterial pressure at 1 mg/kg administered through femoral vein; format: functional, organism-based; parameters: dose 1 mg/kg; settings: Artery; how it was run: as §1
[34] = test system: Rattus norvegicus; experiment: Antihypertensive effect in spontaneous hypertensive Wistar rat model assessed as maximum decrease in systolic arterial pressure at 1.0 mg/kg, po after 50 mins; format: functional, Artery; how it was run: as §2
[35] = test system: Rattus norvegicus; experiment: Antihypertensive effect in spontaneous hypertensive Wistar rat model assessed as maximum decrease in heart rate per min at 1.0 mg/kg, po after 70 mins; format: functional; how it was run: as §2

Row | Structure (SMILES) | Activity [1] | Activity [2] | Activity [3] | Activity [4] | Activity [5] | ED50 [6] | Activity [8] | Activity [10] | Activity [11] | Activity [12] | further results
1 | Oc1cc(O)c(CN2CCSCC2)cc1CN1CCSCC1 | Active | Active | Active | Active | Active | 0.363 mg/kg | 29.2 mmHg | – | – | – | Activity [7]: 45.6 mmHg; Activity [9]: 92.5
2 | CC(C)(C)c1ccc(O)c(CN2CCSCC2)c1 | Active | Active | Active | Active | – | 1.04 mg/kg | 31.8 mmHg | Active | Active | Active | Activity [13]: Active; Activity [14]: Active; Activity [15]: 71.5 mmHg; Activity [16]: 148 beats/min
3 | CC(C)(c1ccc(O)c(CN2CCSCC2)c1)c1ccc(O)c(CN2CCSCC2)c1 | Active | Active | Active | Active | Active | 1.41 mg/kg | 12.6 mmHg | Active | Active | Active | Activity [17]: Active; Activity [7]: 28.1 mmHg; Activity [9]: 106.566
4 | CC(C)(C)c1cc(CN2CCSCC2)c(O)c(CN2CCSCC2)c1 | – | – | Active | Active | Active | 0.411 mg/kg | – | Active | Active | Active | Activity [13]: Active; Activity [14]: Active; Activity [17]: Active; Activity [18]: Active; Activity [19]: 95.8 mmHg; Activity [20]: 48.2 mmHg; Activity [16]: 160 beats/min; Activity [21]: Active
5 | O=C(N[C@H]1CCS[C@H]2CCC[C@@H](C(=O)O)N2C1=O)[C@@H](S)Cc1ccccc1 [OMAPATRILAT] | – | – | – | – | – | 0.0058 mg/kg | – | – | – | – | –
6 | CCCCc1nc(Cl)c(CO)n1Cc1ccc(-c2ccccc2-c2nnn[nH]2)cc1 [LOSARTAN] | – | – | – | – | – | 0.0282 mg/kg | – | – | – | – | Activity [22]: 41.31 mmHg; Activity [23]: 43.62 mmHg; Activity [24]: 45.64 mmHg; Activity [25]: 82.3 mmHg; Activity [26]: 66.3 mmHg; Activity [27]: 38.37
7 | Oc1ccc(Cl)cc1CN1CCSCC1 | Active | – | – | – | – | 2.21 mg/kg | – | Active | Active | Active | Activity [28]: Active; Activity [29]: Active; Activity [15]: 73.9 mmHg; Activity [30]: 46.7 mmHg; Activity [31]: 72.2
8 | C[C@H](CS)C(=O)N1CCC[C@H]1C(=O)O [CAPTOPRIL] | – | – | – | – | – | 0.00062 mg/kg | – | – | – | – | Activity [32]: Active; Activity [33]: Active; Activity [34]: 42 mmHg; Activity [30]: 36.5 mmHg; Activity [35]: 52.04
